{"source": "paper PMC9512414", "about": "(International Journal of Nanomedicine, 2022)", "test_system": "lung tumor", "assay": "18F-FDG PET imaging of Kras metastatic lung cancer patients", "format": "in vivo", "settings": "Kras metastatic patients (Stage IV), in relation to control groups", "in_short": "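Patients had 18F-FDG PET/CT at baseline before combined test treatment, after three treatment cycles (interim), and after treatment ended (late). Each patient had at least two scans. Images were reconstructed by ordered subset expectation maximization with six iterations and 12 subsets.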", "data": [{"molecule": "Daclizumab: FDA-approved drug, CD25 inhibitor (antibody, chains of the INN, looked up, V domains shown) VH: QVQLVQSGAEVKKPGSSVKVSCKASGYTFTSYRMHWVRQAPGQGLEWIGYINPSTGYTEYNQKFKDKATITADESTNTAYMELSSLRSEDTAVYYCARGGGVFDYWGQGTLVTVSS VL: DIQMTQSPSTLSASVGDRVTITCSASSSISYMHWYQQKPGKAPKLLIYTTSNLASGVPARFSGSGSGTEFTLTISSLQPDDFATYYCHQRSTYPLTFGQGTKVEVK", "values": [{"measurement": "tumor burden by comparative 18F-FDG PET imaging", "value": "lower tumor burden"}]}]}
